Active and inactive are the calls of the source. The calls are words filed in the database; no cut-off is given here.
What was measured:
[1] = target: Hydroxycarboxylic acid receptor 3 (Homo sapiens) (UniProt P49019); assay: Agonist activity at human GPR109b assessed as decrease in forskolin-stimulated cAMP production by HTRF assay; assay type: functional
Mus musculus [2] = assay: Toxicity in C57/Bl6 mouse assessed as increase in cutaneous blood flow in ear at 100 mg/kg, ip after 5 mins relative to vehicle treated control by laser doppler flowmetry; assay type: organism-based; set-up: dose 100 mg/kg, route intraperitoneal; conditions: in vivo
In short: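 Male C57/Bl6 mice (8–10 weeks, ~25 g) anesthetized with Nembutal ip (80 mg/10 mL/kg). Ear perfusion recorded by laser Doppler imaging: 3 min baseline, then vehicle (PBS, 40% HPBCD or 0.5% methylcellulose) or compound given ip at 5 mL/kg through a preinserted syringe, with readings for ~15 min. Expressed as % change of perfusion over baseline.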

Rattus norvegicus [3] = assay: Antidyslipedic activity in fasted Sprague-Dawley rat assessed as decrease in free fatty acid level at 0.001 mg/kg, po by NEFA C-free fatty acid assay; assay type: functional, organism-based; set-up: dose 0.001 mg/kg
In short: (§1)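 Male Sprague-Dawley rats fasted, compound by oral gavage, serial plasma sampling after dosing for free fatty acids over a time course; vehicle-dosed control group.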

[4] = Oral bioavailability in mouse; assay type: ADME, organism-based; conditions: in vivo
[5] = Volume of distribution in dog; assay type: ADME, organism-based, Canis lupus familiaris; conditions: in vivo
[6] = Plasma clearance in dog; assay type: ADME, organism-based, Canis lupus familiaris
Rattus norvegicus [7] = assay: Antidyslipedic activity in fasted Sprague-Dawley rat assessed as decrease in free fatty acid level at 0.01 to 100 mg/kg, po by NEFA C-free fatty acid assay; assay type: functional; set-up: scale not given: the % may be the effect or the level left; conditions: dose mg/kg 0.01-100; in short: as §1
Cytochrome P450 3A4 = Cytochrome P450 3A4 (Homo sapiens, UniProt P08684); assay: Activity at CYP3A4; assay type: ADME
Cytochrome P450 3A4, sequence (P08684 whole entry): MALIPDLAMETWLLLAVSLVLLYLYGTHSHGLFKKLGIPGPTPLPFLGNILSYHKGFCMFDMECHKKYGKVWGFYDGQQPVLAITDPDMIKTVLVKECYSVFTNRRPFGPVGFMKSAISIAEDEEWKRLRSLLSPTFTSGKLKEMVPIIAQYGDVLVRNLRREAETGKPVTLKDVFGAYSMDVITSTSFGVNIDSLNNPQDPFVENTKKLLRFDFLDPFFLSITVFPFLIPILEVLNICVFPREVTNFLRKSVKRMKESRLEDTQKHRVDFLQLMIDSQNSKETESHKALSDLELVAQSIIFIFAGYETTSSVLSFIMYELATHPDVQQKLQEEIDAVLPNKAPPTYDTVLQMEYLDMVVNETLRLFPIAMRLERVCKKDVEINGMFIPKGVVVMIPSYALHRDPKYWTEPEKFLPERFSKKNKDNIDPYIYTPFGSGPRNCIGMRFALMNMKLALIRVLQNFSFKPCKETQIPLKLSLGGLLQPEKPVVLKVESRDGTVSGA

Canis familiaris [8] = assay: Dose normalized Cmax in po dosed dog; assay type: ADME, organism-based, Canis lupus familiaris; conditions: in vivo
[9] = Plasma clearance in Sprague-Dawley rat at 2 mg/kg, iv; assay type: ADME, organism-based; set-up: dose 2 mg/kg, route intravenous
In short: (§2)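 Male Sprague-Dawley rats were dosed at 10 mg/kg po or 2 mg/kg iv in 80% PEG400/20% phosphate-buffered saline, fasted overnight before the oral dose. Jugular blood was sampled serially from 0.25 to 21 h over 24 h, and heparinized plasma was prepared. Drug was assayed by HPLC/MS/MS (quantitation range 1–2000 ng/mL).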

[10] = Blood clearance in mouse; assay type: ADME, organism-based; conditions: whole blood
In short: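 Pharmacokinetics across species; for mice, clearance determined in blood rather than plasma following dosing.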

[11] = Oral bioavailability in dog; assay type: ADME, organism-based, Canis lupus familiaris; conditions: in vivo
Cytochrome P450 2C8 = target: T1, Cytochrome P450 2C8 (Homo sapiens, UniProt P10632); assay: Activity at CYP2C8; assay type: ADME
T1 sequence (P10632 whole entry): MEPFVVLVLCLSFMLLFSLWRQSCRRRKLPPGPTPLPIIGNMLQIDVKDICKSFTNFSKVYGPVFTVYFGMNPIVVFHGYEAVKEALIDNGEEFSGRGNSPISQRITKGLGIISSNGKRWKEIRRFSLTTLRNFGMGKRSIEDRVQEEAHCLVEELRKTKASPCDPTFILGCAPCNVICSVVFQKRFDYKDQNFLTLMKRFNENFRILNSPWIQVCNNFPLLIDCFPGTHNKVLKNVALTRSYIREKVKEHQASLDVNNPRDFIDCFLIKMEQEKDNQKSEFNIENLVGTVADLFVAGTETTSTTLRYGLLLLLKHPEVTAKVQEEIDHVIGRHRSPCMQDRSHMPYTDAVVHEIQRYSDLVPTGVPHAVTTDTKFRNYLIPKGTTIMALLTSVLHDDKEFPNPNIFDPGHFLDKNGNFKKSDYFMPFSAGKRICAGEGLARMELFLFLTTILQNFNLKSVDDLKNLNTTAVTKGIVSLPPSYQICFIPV

Rattus norvegicus [12] = assay: Dose normalized AUC in Sprague-Dawley rat at 10 mg/kg, po; assay type: ADME, organism-based; set-up: dose 10 mg/kg, route oral; conditions: in vivo; in short: as §2
[13] = Volume of distribution in mouse; assay type: ADME, organism-based; conditions: in vivo
[14] = Terminal half life in mouse; assay type: ADME, organism-based; conditions: in vivo, read-out: beta t1/2 (converted)
[15] = Terminal half life in dog; assay type: ADME, organism-based, Canis lupus familiaris; conditions: in vivo, read-out: beta t1/2 (converted)
Cytochrome P450 2D6 = Cytochrome P450 2D6 (Homo sapiens, UniProt P10635); assay: Activity at CYP2D6; assay type: ADME
Cytochrome P450 2D6, sequence (P10635 whole entry): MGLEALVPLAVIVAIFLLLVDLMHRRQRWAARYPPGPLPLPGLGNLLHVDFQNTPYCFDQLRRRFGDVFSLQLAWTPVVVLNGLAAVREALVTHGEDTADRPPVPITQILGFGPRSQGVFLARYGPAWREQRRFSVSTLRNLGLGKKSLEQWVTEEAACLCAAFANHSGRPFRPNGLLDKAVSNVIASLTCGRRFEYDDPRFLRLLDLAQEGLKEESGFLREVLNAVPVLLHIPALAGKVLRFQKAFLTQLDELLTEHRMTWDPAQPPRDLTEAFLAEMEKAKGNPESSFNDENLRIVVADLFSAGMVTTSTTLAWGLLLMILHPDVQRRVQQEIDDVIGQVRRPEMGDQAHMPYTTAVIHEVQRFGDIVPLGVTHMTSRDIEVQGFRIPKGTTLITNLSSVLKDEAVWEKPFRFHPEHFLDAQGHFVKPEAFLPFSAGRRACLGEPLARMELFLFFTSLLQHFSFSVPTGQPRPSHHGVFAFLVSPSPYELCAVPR

[16] = Terminal half life in Sprague-Dawley rat at 2 mg/kg, iv; assay type: ADME, organism-based; set-up: dose 2 mg/kg, route intravenous; conditions: in vivo, read-out: beta t1/2 (converted); in short: as §2
[17] = Oral bioavailability in Sprague-Dawley rat at 10 mg/kg; assay type: ADME, organism-based; conditions: in vivo; in short: as §2
Canis familiaris [18] = assay: Dose normalized AUC in po dosed dog; assay type: ADME, organism-based, Canis lupus familiaris; conditions: in vivo
Cytochrome P450 2C9 = Cytochrome P450 2C9 (Homo sapiens, UniProt P11712); assay: Activity at CYP2C9; assay type: ADME
Cytochrome P450 2C9, sequence (P11712 whole entry): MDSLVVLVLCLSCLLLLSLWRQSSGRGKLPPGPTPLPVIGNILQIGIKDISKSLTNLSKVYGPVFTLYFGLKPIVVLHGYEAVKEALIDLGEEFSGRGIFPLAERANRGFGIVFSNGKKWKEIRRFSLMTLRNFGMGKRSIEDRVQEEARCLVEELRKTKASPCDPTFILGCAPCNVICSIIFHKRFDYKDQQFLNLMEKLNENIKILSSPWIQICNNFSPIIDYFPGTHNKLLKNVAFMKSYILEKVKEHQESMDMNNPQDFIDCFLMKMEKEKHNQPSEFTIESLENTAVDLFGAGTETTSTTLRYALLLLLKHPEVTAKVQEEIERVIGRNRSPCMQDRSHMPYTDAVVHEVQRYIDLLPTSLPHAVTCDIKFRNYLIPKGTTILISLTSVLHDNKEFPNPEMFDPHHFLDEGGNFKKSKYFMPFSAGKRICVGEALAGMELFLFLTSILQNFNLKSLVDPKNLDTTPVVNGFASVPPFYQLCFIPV

Rattus norvegicus [19] = assay: Antidyslipedic activity in fasted Sprague-Dawley rat assessed as decrease in free fatty acid level at 0.1 to 30 mg/kg, po by NEFA C-free fatty acid assay; assay type: functional; set-up: scale not given: the % may be the effect or the level left; conditions: dose mg/kg 0.1-30; in short: as §1
Mus musculus [20] = assay: Dose normalized Cmax in po dosed mouse; assay type: ADME, organism-based; conditions: in vivo
Mus musculus [21] = assay: Dose normalized AUC in po dosed mouse; assay type: ADME, organism-based; conditions: in vivo
[22] = Volume of distribution in Sprague-Dawley rat at 2 mg/kg, iv; assay type: ADME, organism-based; set-up: dose 2 mg/kg, route intravenous; conditions: in vivo
In short: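 Male Sprague–Dawley rats dosed iv at 2 mg/kg in 80% PEG400/20% phosphate buffered saline. Jugular vein blood was serially sampled over 24 h, and plasma was prepared from sodium heparin blood. Plasma was analysed by HPLC/MS/MS (LLOQ 1 ng/mL, ULOQ 2000 ng/mL).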

Rattus norvegicus [23] = assay: Dose normalized Cmax in Sprague-Dawley rat at 10 mg/kg, po; assay type: ADME, organism-based; set-up: dose 10 mg/kg, route oral; conditions: in vivo; in short: as §2

Hydroxycarboxylic acid receptor 3 (Homo sapiens), sequence (P49019 whole entry): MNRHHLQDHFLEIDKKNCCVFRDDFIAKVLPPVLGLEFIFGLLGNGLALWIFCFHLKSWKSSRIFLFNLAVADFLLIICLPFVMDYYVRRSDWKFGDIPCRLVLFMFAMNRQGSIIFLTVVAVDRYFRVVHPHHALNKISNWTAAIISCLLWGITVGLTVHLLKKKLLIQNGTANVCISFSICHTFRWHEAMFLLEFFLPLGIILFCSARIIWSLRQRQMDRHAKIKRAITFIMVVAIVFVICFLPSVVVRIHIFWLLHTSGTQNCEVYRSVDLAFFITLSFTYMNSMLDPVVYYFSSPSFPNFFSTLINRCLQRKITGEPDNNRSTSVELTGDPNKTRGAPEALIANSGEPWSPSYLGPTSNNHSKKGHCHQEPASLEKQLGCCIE

C[C@@H]1[C@@H]2Cc3c(C(=O)O)n[nH]c3[C@H]12 (racemic)
Activity [1]: inactive

CCOC[C@@H]1[C@@H]2Cc3c(C(=O)O)n[nH]c3[C@H]12 (racemic)
Activity [1]: inactive

O=C(O)c1cccnc1 [NIACIN]
Activity (Mus musculus [2]): 60%
Activity [1]: inactive

CC(C)C[C@H]1[C@@H]2Cc3c(C(=O)O)n[nH]c3[C@@H]21 (racemic)
Activity [1]: inactive

O=C(O)c1n[nH]c2c1C[C@H]1[C@@H](COc3ccccc3)[C@@H]21 (racemic)
Activity [1]: inactive

C[C@H]1[C@@H]2Cc3c(C(=O)O)n[nH]c3[C@H]12 (racemic)
Activity [1]: inactive

CCOC[C@H]1[C@@H]2Cc3c(C(=O)O)n[nH]c3[C@H]12 (racemic)
Activity [1]: inactive

C=CC[C@@H]1[C@@H]2Cc3c(C(=O)O)n[nH]c3[C@H]12 (racemic)
Activity [1]: inactive

CC[C@@H]1[C@@H]2Cc3c(C(=O)O)n[nH]c3[C@H]12 (racemic; form 1)
Activity [1]: inactive

C=C[C@H]1[C@@H]2Cc3c(C(=O)O)n[nH]c3[C@H]12 (racemic)
Activity [1]: inactive

C[C@@H]1[C@H]2Cc3c(C(=O)O)n[nH]c3[C@@H]12
Activity [1]: inactive

CCCCC[C@@H]1[C@@H]2Cc3c(C(=O)O)n[nH]c3[C@H]12 (racemic)
Activity [1]: inactive

C[C@@H]1[C@@H]2Cc3c(C(=O)O)n[nH]c3[C@H]12 [listing 1 of 2 here]
Activity [1]: inactive
Activity (Rattus norvegicus [3]): inactive

O=C(O)c1n[nH]c2c1C[C@H]1[C@@H](CC3CC3)[C@@H]21 (racemic; form 1)
Activity [1]: inactive

CC[C@H]1[C@@H]2Cc3c(C(=O)O)n[nH]c3[C@H]12 (racemic)
Activity [1]: inactive

C[C@@H]1[C@@H]2Cc3c(C(=O)O)n[nH]c3[C@H]12 [listing 2 of 2 here]
bioavailability [4]: 51%
Vd [5]: 0.22 L/kg
clearance [6]: 2.4 mL/min/kg
Activity (Rattus norvegicus [7]): 90%
Activity (Cytochrome P450 3A4): Not Active
Cmax/dose (Canis familiaris [8]): 26 µM·kg/mg
clearance [9]: 17 mL/min/kg
clearance [10]: 35 mL/min/kg
bioavailability [11]: 100%
Activity (Cytochrome P450 2C8): Not Active
Activity (Mus musculus [2]): 30%
AUC/dose (Rattus norvegicus [12]): 5.1 µM·kg·h/mg
Vd [13]: 0.61 L/kg
half-life [14]: 0.3 h
half-life [15]: 2.1 h
Activity (Cytochrome P450 2D6): Not Active
half-life [16]: 2.4 h
bioavailability [17]: 90%
AUC/dose (Canis familiaris [18]): 44.4 µM·kg·h/mg
Activity (Cytochrome P450 2C9): Not Active
Activity (Rattus norvegicus [19]): 90%
Cmax/dose (Mus musculus [20]): 1.5 µM·kg/mg
AUC/dose (Mus musculus [21]): 1.4 µM·kg·h/mg
Vd [22]: 0.53 L/kg
Cmax/dose (Rattus norvegicus [23]): 5 µM·kg/mg

COC[C@H]1[C@@H]2Cc3c(C(=O)O)n[nH]c3[C@H]12 (racemic)
Activity [1]: inactive

C1Cc2[nH]nc(-c3nn[nH]n3)c2C1
Activity [1]: inactive

CSC[C@@H]1[C@@H]2Cc3c(C(=O)O)n[nH]c3[C@H]12 (racemic)
Activity [1]: inactive

COC[C@@H]1[C@@H]2Cc3c(C(=O)O)n[nH]c3[C@H]12 (racemic)
Activity [1]: inactive

O=C(O)c1n[nH]c2c1C[C@H]1[C@H](Cc3ccccc3)[C@@H]21 (racemic)
Activity [1]: inactive

CSC[C@H]1[C@@H]2Cc3c(C(=O)O)n[nH]c3[C@H]12 (racemic)
Activity [1]: inactive

CC(C)CC[C@@H]1[C@@H]2Cc3c(C(=O)O)n[nH]c3[C@H]12 (racemic)
Activity [1]: inactive

CC[C@@H]1[C@@H]2Cc3c(C(=O)O)n[nH]c3[C@H]12 (racemic; form 2)
Activity [1]: inactive

CCCC[C@@H]1[C@@H]2Cc3c(C(=O)O)n[nH]c3[C@H]12 (racemic)
Activity [1]: inactive

O=C(O)c1n[nH]c2c1CC1CC21 (racemic)
Activity [1]: inactive

C[C@H]1[C@H]2Cc3c(C(=O)O)n[nH]c3[C@@H]12
Activity [1]: inactive

O=C(O)c1n[nH]c2c1C[C@@H]1[C@H]2[C@@H]1C1CC1 (racemic)
Activity [1]: inactive

CC(C)CC[C@H]1[C@@H]2Cc3c(C(=O)O)n[nH]c3[C@H]12 (racemic)
Activity [1]: inactive

CCCC[C@H]1[C@@H]2Cc3c(C(=O)O)n[nH]c3[C@H]12 (racemic)
Activity [1]: inactive

CCCCC[C@H]1[C@@H]2Cc3c(C(=O)O)n[nH]c3[C@H]12 (racemic)
Activity [1]: inactive

C=C[C@@H]1[C@@H]2Cc3c(C(=O)O)n[nH]c3[C@H]12 (racemic)
Activity [1]: inactive

CC(C)C[C@@H]1[C@@H]2Cc3c(C(=O)O)n[nH]c3[C@H]12 (racemic)
Activity [1]: inactive

C[C@H]1[C@@H]2Cc3c(C(=O)O)n[nH]c3[C@H]12
Activity [1]: inactive

CCC[C@H]1[C@@H]2Cc3c(C(=O)O)n[nH]c3[C@H]12 (racemic)
Activity [1]: inactive

O=C(O)c1n[nH]c2c1C[C@H]1[C@@H](CC3CC3)[C@@H]21 (racemic; form 2)
Activity [1]: inactive

CC1(C)C2Cc3c(C(=O)O)n[nH]c3C21 (racemic)
Activity [1]: inactive

CCC[C@@H]1[C@@H]2Cc3c(C(=O)O)n[nH]c3[C@H]12 (racemic)
Activity [1]: inactive

CC(C)[C@@H]1[C@@H]2Cc3c(C(=O)O)n[nH]c3[C@@H]21 (racemic)
Activity [1]: inactive

O=C(O)c1n[nH]c2c1C[C@H]1[C@H](c3ccccc3)[C@@H]21 (racemic)
Activity [1]: inactive

C=CC[C@H]1[C@@H]2Cc3c(C(=O)O)n[nH]c3[C@H]12 (racemic)
Activity [1]: inactive

— ChEMBL document CHEMBL2057168, “(1aR,5aR)1a,3,5,5a-Tetrahydro-1H-2,3-diaza-cyclopropa[a]pentalene-4-carboxylic acid (MK-1903): a potent GPR109a agonist that lowers free fatty acids in humans” (J Med Chem, 2012)
